Test results: ChEMBL document CHEMBL1828561, “Identification of a potent and selective free fatty acid receptor 1 (FFA1/GPR40) agonist with favorable physicochemical and in vitro ADME properties” (J Med Chem, 2011)
Values after ≈ are worked out from the molar mass of the structure shown. Active and inactive are the calls of the source. No cut-off for these calls is given here.

Key:
[1] = biological target: T1, Free fatty acid receptor 1 (Homo sapiens, UniProt O14842); experiment: Agonist activity at human FFA1 receptor expressed in human HEK293 assessed as movement of cellular constitiuent by DMR assay; format: functional, cell-based
Outline: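 FFA1-HEK cells (doxycycline-inducible FLAG-hFFA1, HEK293), 15 000/well on fibronectin-coated 384-well Epic plates, 20–24 h culture. Washed in HBSS/20 mM HEPES, equilibrated 1 h at 28 °C, baseline read, compound added.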

[2] = system: 1321-N1; experiment: Selectivity for human FFA1 receptor expressed in human 1321N1 cells over Delta2 receptor; format: cell-based
[3] = Aqueous solubility of the compound in PBS at pH 7.4; format: physicochemical
Outline: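 Solubility measured in PBS at pH 7.4.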

[4] = biological target: T1, Free fatty acid receptor 1; experiment: Agonist activity at human FFA1 receptor expressed in human 1321N1 cells assessed as calcium mobilization by fluorescence spectrophotometry; format: functional, cell-based
[5] = system: 1321-N1; experiment: Selectivity for human FFA1 receptor expressed in human 1321N1 cells over H1 receptor; format: cell-based
[6] = biological target: T1, Free fatty acid receptor 1; experiment: Agonist activity at human FFA1 receptor expressed in human HEK293 assessed as accumulation of IP1 by time-resolved fluorescence assay; format: functional, cell-based
Outline: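 Doxycycline-inducible FLAG-tagged human FFA1 in Flp-In T-Rex HEK293 cells, 100 000 cells/well (384-well). 20 min at 37 °C, then ligands in HBSS/10 mM HEPES/50 mM LiCl for 30 min. HTRF IP1 kit (d2 conjugate, Eu cryptate anti-IP1), 60 min at room temperature. 665/620 nm ratio expressed as ΔF%, normalized to maximal response at 10 μM of the reference agonist; n = 5.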

[7] = system: 1321-N1; experiment: Selectivity for human FFA1 receptor expressed in human 1321N1 cells over NOP receptor; format: cell-based
[8] = system: 1321-N1; experiment: Selectivity for human FFA1 receptor expressed in human 1321N1 cells over GAL2 receptor; format: cell-based
[9] = system: HEK293; experiment: Selectivity for human FFA1 receptor expressed in human 1321N1 cells over human FFA3 receptor expressed in HEK293 cells at 10 uM; format: cell-based
[10] = system: 1321-N1; experiment: Selectivity for human FFA1 receptor expressed in human 1321N1 cells over VPAC1 receptor; format: cell-based
[11] = biological target: CYP2C9 (Homo sapiens, UniProt P11712); experiment: Inhibition of CYP2C9 at 10 uM; format: ADME
[12] = system: 1321-N1; experiment: Selectivity for human FFA1 receptor expressed in human 1321N1 cells over A2A receptor; format: cell-based
[13] = system: 1321-N1; experiment: Selectivity for human FFA1 receptor expressed in human 1321N1 cells over SKCa channel; format: cell-based
[14] = system: 1321-N1; experiment: Selectivity for human FFA1 receptor expressed in human 1321N1 cells over GABA receptor; format: cell-based
[15] = system: 1321-N1; experiment: Selectivity for human FFA1 receptor expressed in human 1321N1 cells over 5HT2B receptor; format: cell-based
[16] = biological target: T1, Free fatty acid receptor 1; experiment: Agonist activity at human FFA1 receptor expressed in human 1321N1 cells assessed as calcium mobilization by fluorescence spectrophotometry relative to 10 uM TUG-20; format: functional, cell-based
Outline: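 Human FFA1 stably expressed in 1321N1 cells kept under G418 selection, 30000–40000 cells/well. After 24 h, washed in Krebs-HEPES pH 7.4 and loaded 1 h at 37 °C with 1.5 μM Oregon Green 488 BAPTA-1/AM. Compound injected at 10-fold concentration at 37 °C; fluorescence ex 485/em 520 nm over 50 × 0.4 s. Efficacy as % of maximal response to 10 μM TUG-20.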

[17] = system: 1321-N1; experiment: Selectivity for human FFA1 receptor expressed in human 1321N1 cells over 5HT5a receptor; format: cell-based
[18] = system: 1321-N1; experiment: Selectivity for human FFA1 receptor expressed in human 1321N1 cells over CB1 receptor; format: cell-based
[19] = system: 1321-N1; experiment: Selectivity for human FFA1 receptor expressed in human 1321N1 cells over Y1 receptor; format: cell-based
[20] = system: 1321-N1; experiment: Selectivity for human FFA1 receptor expressed in human 1321N1 cells over M3 receptor; format: cell-based
[21] = biological target: CYP3A4 (Homo sapiens, UniProt P08684); experiment: Inhibition of CYP3A4 at 10 uM; format: ADME
[22] = system: 1321-N1; experiment: Selectivity for human FFA1 receptor expressed in human 1321N1 cells over Ca2+ channel; format: cell-based
[23] = system: 1321-N1; experiment: Selectivity for human FFA1 receptor expressed in human 1321N1 cells over MC4 receptor; format: cell-based
[24] = system: 1321-N1; experiment: Selectivity for human FFA1 receptor expressed in human 1321N1 cells over norepinephrine transporter; format: cell-based
[25] = Inhibition of P-glycoprotein at 100 uM
Outline: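 P-glycoprotein inhibition tested at 100 μM compound.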

[26] = system: 1321-N1; experiment: Selectivity for human FFA1 receptor expressed in human 1321N1 cells over 5HT7 receptor; format: cell-based
[27] = system: 1321-N1; experiment: Selectivity for human FFA1 receptor expressed in human 1321N1 cells over AT1 receptor; format: cell-based
[28] = system: 1321-N1; experiment: Selectivity for human FFA1 receptor expressed in human 1321N1 cells over A3 receptor; format: cell-based
[29] = system: 1321-N1; experiment: Selectivity for human FFA1 receptor expressed in human 1321N1 cells over M1 receptor; format: cell-based
[30] = system: 1321-N1; experiment: Selectivity for human FFA1 receptor expressed in human 1321N1 cells over NTS1 receptor; format: cell-based
[31] = system: 1321-N1; experiment: Selectivity for human FFA1 receptor expressed in human 1321N1 cells over Na+ channel; format: cell-based
[32] = system: 1321-N1; experiment: Selectivity for human FFA1 receptor expressed in human 1321N1 cells over MT1 receptor; format: cell-based
[33] = system: 1321-N1; experiment: Selectivity for human FFA1 receptor expressed in human 1321N1 cells over TP receptor; format: cell-based
[34] = biological target: Free fatty acid receptor 1 (Rattus norvegicus) (UniProt Q8K3T4); experiment: Agonist activity at FFA1 receptor in rat INS-1E cells assessed as movement of cellular constitiuent at 0.3 uM by DMR assay in the presence of trans-1-oxo-3-(4-phenoxyphenyl)-2-propyl-1,2,3,4-tetrahydroisoquinoline-4-carboxylic acid; format: functional, cell-based
Outline: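 Label-free DMR on an Epic optical biosensor. Rat INS-1E cells, 30 000/well on fibronectin-coated 384-well sensor plates, cultured 20–24 h to confluence. Washed in HBSS/20 mM HEPES and equilibrated 1 h at 28 °C. Baseline read, compound added, wavelength shift (pm) monitored ≥5000 s. Antagonist line: 0.3 μM agonist with the FFA1 antagonist over a concentration range, pIC50 derived, n = 4.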

[35] = biological target: Free fatty acid receptor 1 (Rattus norvegicus) (UniProt Q8K3T4); experiment: Agonist activity at FFA1 receptor in rat INS-1E cells assessed as increase in glucose-stimulated insulin production at 10 uM after 1 hr by radioimmunoassay in presence of 12 mM glucose; format: functional, cell-based
Outline: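 Rat INS-1E cells seeded at 100 000 cells/mL in 24-well plates for 2 days. Incubated 1 h at 37 °C in pH 7.4 HEPES-bicarbonate saline with 1 mM CaCl2 and 0.5 g/L fatty-acid-free BSA plus test substance. Secreted insulin and acid-ethanol-extracted content measured by radioimmunoassay. Mean ± SE, n = 8.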

[36] = system: 1321-N1; experiment: Selectivity for human FFA1 receptor expressed in human 1321N1 cells over Y2 receptor; format: cell-based
[37] = system: 1321-N1; experiment: Selectivity for human FFA1 receptor expressed in human 1321N1 cells over kappa receptor; format: cell-based
[38] = system: 1321-N1; experiment: Selectivity for human FFA1 receptor expressed in human 1321N1 cells over alpha2 receptor; format: cell-based

T1 sequence (O14842 whole entry): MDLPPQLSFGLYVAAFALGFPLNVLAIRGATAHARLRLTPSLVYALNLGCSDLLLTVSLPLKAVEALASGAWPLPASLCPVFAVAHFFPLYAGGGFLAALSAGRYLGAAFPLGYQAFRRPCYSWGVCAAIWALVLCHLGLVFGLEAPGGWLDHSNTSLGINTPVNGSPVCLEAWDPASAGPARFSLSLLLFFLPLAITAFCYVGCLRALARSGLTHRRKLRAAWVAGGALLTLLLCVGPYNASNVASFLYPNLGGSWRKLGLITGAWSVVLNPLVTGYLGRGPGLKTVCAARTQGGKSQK
Free fatty acid receptor 1 (Rattus norvegicus), sequence (Q8K3T4 whole entry): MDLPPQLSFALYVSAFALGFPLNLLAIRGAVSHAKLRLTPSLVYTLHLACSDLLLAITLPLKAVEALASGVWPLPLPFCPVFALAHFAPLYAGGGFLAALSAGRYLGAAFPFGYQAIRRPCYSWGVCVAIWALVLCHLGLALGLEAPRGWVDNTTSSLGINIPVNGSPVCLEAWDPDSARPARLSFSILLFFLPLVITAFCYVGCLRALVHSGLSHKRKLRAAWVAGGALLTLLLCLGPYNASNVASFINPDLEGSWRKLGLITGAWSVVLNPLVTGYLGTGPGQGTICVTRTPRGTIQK
CYP2C9, sequence (P11712 whole entry): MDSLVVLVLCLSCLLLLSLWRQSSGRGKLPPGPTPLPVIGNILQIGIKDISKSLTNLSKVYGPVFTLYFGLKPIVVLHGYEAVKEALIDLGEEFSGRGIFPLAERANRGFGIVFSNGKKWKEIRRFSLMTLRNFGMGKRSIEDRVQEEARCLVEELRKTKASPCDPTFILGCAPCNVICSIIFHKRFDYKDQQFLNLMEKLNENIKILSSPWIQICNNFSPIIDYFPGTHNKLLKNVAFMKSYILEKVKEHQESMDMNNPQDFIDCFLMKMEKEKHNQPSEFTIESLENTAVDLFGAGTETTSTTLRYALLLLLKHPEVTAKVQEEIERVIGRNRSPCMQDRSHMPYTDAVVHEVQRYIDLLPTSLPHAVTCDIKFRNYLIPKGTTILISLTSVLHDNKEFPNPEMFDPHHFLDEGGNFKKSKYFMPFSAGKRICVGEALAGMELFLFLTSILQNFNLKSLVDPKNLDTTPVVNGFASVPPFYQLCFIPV
CYP3A4, sequence (P08684 whole entry): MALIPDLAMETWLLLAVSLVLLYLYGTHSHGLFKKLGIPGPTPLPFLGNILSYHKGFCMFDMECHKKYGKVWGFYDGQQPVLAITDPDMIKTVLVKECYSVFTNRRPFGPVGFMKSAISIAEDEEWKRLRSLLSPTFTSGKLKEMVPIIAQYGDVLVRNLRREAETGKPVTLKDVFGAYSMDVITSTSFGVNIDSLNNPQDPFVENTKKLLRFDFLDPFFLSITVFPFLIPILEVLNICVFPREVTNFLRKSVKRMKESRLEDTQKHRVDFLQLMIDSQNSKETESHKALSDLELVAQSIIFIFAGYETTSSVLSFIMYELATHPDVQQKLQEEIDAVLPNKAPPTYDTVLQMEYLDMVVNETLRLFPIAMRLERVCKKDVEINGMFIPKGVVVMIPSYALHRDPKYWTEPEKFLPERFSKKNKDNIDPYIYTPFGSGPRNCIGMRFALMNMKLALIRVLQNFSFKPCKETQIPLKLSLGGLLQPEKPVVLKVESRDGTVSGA

## O=C(O)CCc1ccc(C#Cc2cc(Cl)nc(Cl)c2)cc1
[1]
  Activity: Active
[2]
  Selectivity ratio: > 100
[3]
  solubility: 199 µM (≈ 63.7 µg/mL)
[4]
  EC50: 40.7 nM
[5]
  Selectivity ratio: > 100
[6]
  Activity: Active
[7]
  Selectivity ratio: > 100
[8]
  Selectivity ratio: > 100
[9]
  Selectivity ratio: > 100
[10]
  Selectivity ratio: > 100
[11]
  inhibition at 10 µM: -4%
[12]
  Selectivity ratio: > 100
[13]
  Selectivity ratio: > 100
[14]
  Selectivity ratio: > 100
[15]
  Selectivity ratio: > 100
[16]
  Efficacy: 103%
[17]
  Selectivity ratio: > 100
[18]
  Selectivity ratio: > 100
[19]
  Selectivity ratio: > 100
[20]
  Selectivity ratio: > 100
[21]
  inhibition at 10 µM: 5%
[22]
  Selectivity ratio: > 100
[23]
  Selectivity ratio: > 100
[24]
  Selectivity ratio: > 100
[25]
  inhibition: -1.9%
[26]
  Selectivity ratio: > 100
[27]
  Selectivity ratio: > 100
[28]
  Selectivity ratio: > 100
[29]
  Selectivity ratio: > 100
[30]
  Selectivity ratio: > 100
[31]
  Selectivity ratio: > 100
[32]
  Selectivity ratio: > 100
[33]
  Selectivity ratio: > 100
[34]
  Activity: inactive
[35]
  Activity: 60%
[36]
  Selectivity ratio: > 100
[37]
  Selectivity ratio: > 100
[38]
  Selectivity ratio: > 100
